According to ChEMBL document CHEMBL1133466, “Synthesis and antimalarial activity of sixteen dispiro-1,2,4, 5-tetraoxanes: alkyl-substituted 7,8,15,16-tetraoxadispiro[5.2.5. 2]hexadecanes” (J Med Chem, 2000):
pIC50: −log10 of the molar value.

Legend:
[1] = Evaluated for the neurotoxicity against NB2a Neuroblastoma cells.; format: functional, cell-based, Mus musculus
Method in brief: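 Neurite outgrowth assay in NB2a neuroblastoma cells grown in high-glucose DMEM with 5% horse serum and 5% fetal calf serum, 37 °C, 5% CO2. Cells plated at 15 000 cells/mL. After 24 h, switched to serum-free medium with 0.5 mM dibutyryl cAMP plus drug at 10 and 0.1 µM for a further 24 h. Cells fixed in formaldehyde and stained with Coomassie. Average neurite length per cell measured by image analysis over 10 fields of about 20 cells; IC50 reported.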

[2] = tested on: Plasmodium falciparum; experiment: Antimalarial activity against chloroquine-resistant Plasmodium falciparum W2; format: functional, organism-based
[3] = tested on: Mus musculus; experiment: Evaluated for the percentage of subcutaneously to Plasmodium berghei infected mice on days 3, 4, and 5 post infection.; format: functional
Method in brief: (§1)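 Modified Thompson test. Five-week-old CD-1 mice infected ip on day 0 with drug-sensitive P. berghei KBG 173 trophozoites from a donor mouse at 60% parasitemia. Groups of five or seven mice dosed sc b.i.d. on days 3, 4 and 5 at 64 mg/kg/day. Parasitemia read on Giemsa-stained blood films on day 6, then weekly to day 60. Survival followed; mice alive and blood-film negative at day 60 counted as cured.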

[4] = tested on: Plasmodium falciparum; experiment: Antimalarial activity against chloroquine-sensitive Plasmodium falciparum D6; format: functional, organism-based
[5] = tested on: Mus musculus; experiment: Evaluated for the survival of the mice when 128 mg/kg/day was administered orally to Plasmodium berghei infected mice on days 3, 4, and 5 post infection;1/9 1/26 3/C(C=survival beyond 60 days); format: functional, organism-based
Method in brief: as §1, with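 “po” for “sc”, “128” for “64”, “Giemsa” for “Parasitemia read on Giemsa-stained”, “films taken” for “films”, “Day of death recorded;” for “Survival followed;”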

[6] = tested on: Mus musculus; experiment: Evaluated for the survival of the mice when 64 mg/kg/day was administered subcutaneously to Plasmodium berghei infected mice on days 3, 4, and 5 post infection;1/8, 1/9, 1/10, 1/12, 1/15; format: functional, organism-based; method in brief: as §1
[7] = tested on: Mus musculus; experiment: Evaluated for the survival of the mice when 128 mg/kg/day was administered orally to Plasmodium berghei infected mice on days 3, 4, and 5 post infection.1/8, 2/16, 1/32, 3/C(C=survival beyond 60 days); format: functional, organism-based
Method in brief: as §1, with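 “po” for “sc”, “128” for “64”, “Giemsa” for “Parasitemia read on Giemsa-stained”, “films taken” for “films”, “Day of death recorded;” for “Survival followed;”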

[8] = tested on: Mus musculus; experiment: Evaluated for the survival of the mice when 64 mg/kg/day was administered subcutaneously to Plasmodium berghei infected mice on days 3, 4, and 5 post infection;1/8, 2/9, 1/10, 1/13; format: functional, organism-based; method in brief: as §1
[9] = tested on: Mus musculus; experiment: Evaluated for the survival of the mice when 128 mg/kg/day was administered orally to Plasmodium berghei infected mice on days 3, 4, and 5 post infection; 5/C(C=survival beyond 60 days); format: functional, organism-based
Method in brief: as §1, with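 “po” for “sc”, “128” for “64”, “Giemsa” for “Parasitemia read on Giemsa-stained”, “films taken” for “films”, “Day of death recorded;” for “Survival followed;”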

[10] = tested on: Mus musculus; experiment: Evaluated for the survival of the mice when 64 mg/kg/day was administered subcutaneously to Plasmodium berghei infected mice on days 3, 4, and 5 post infection; 7/C(C=survival beyond 60 days); format: functional, organism-based; method in brief: as §1
[11] = tested on: Mus musculus; experiment: Evaluated for the survival of the mice when 128 mg/kg/day was administered orally to Plasmodium berghei infected mice on days 3, 4, and 5 post infection; 1/15; 1/17; 1/18; 2/C(C=Survival beyond 60 days); format: functional, organism-based
Method in brief: as §1, with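 “po” for “sc”, “128” for “64”, “Giemsa” for “Parasitemia read on Giemsa-stained”, “films taken” for “films”, “Day of death recorded;” for “Survival followed;”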

[12] = tested on: Mus musculus; experiment: Evaluated for the survival of the mice when 64 mg/kg/day was administered subcutaneously to Plasmodium berghei infected mice on days 3, 4, and 5 post infection;1/9, 2/10, 1/18, 1/19; format: functional, organism-based; method in brief: as §1

With CC[C@@H]1CCCCC12OOC1(CCCC[C@@H]1CC)OO2 (stereo partly specified) the pIC50 [1] was 8.03, the pIC50 [2] was 7.72 and the Parasitemia [3] was 28%. It also gave a pIC50 [4] of 7.64.

Work on CC1CCCC2(C1)OOC1(CCCC(C)C1)OO2 (stereo unspecified) yielded a pIC50 [1] of 7.80, a pIC50 [2] of 7.29 and a pIC50 [4] of 7.12.

CC1CCCC2(OOC3(CCCC(C)C3C)OO2)C1C (stereo unspecified) showed a pIC50 [2] of 7.37, a Parasitemia [3] of 3% and a pIC50 [4] of 7.30.

C[C@@H]1CCCCC12OOC1(CCCC[C@@H]1C)OO2 (stereo partly specified) [WR-148999] showed a pIC50 [1] of 8.08, a pIC50 [2] of 7.49 and a Parasitemia [3] of 11%. The pIC50 [4] was 7.26.

With CC1CCC2(OOC3(CCC(C)CC3C)OO2)C(C)C1 (stereo unspecified) the pIC50 [1] was under 9.00, the pIC50 [2] was 7.31 and the pIC50 [4] was 6.96.

For CC(C)(C)C1CCC2(CC1)OOC1(CCC(C(C)(C)C)CC1)OO2 (stereo unspecified), the pIC50 [1] was 8.55, the pIC50 [2] was 7.00 and the pIC50 [4] was 6.70.

In the case of CC1CCC(C)C2(C1)OOC1(CC(C)CCC1C)OO2 (stereo unspecified), the pIC50 [1] was 7.77, the pIC50 [2] was 7.72 and the “No. of mice dead/day died” value [5] was “survival beyond 60 days”. For the same molecule, the “No. of mice dead/day died” value [6] was “survival beyond 60 days”, the Parasitemia [3] was 13% and the pIC50 [4] was 7.82.

With C[C@@H]1CC[C@H]2[C@@H](C)C(=O)O[C@@H]3O[C@@]4(C)CC[C@@H]1[C@]32OO4 [ARTEMISININ] the pIC50 [2] was 8.14 and the pIC50 [4] was 8.08.

Molecule CC1(C)CC(C)(C)CC2(C1)OOC1(CC(C)(C)CC(C)(C)C1)OO2 has a pIC50 [1] of 8.44, a pIC50 [2] of under 6.00 and a pIC50 [4] of under 6.00.

With CC1CCC(C(C)C)C2(C1)OOC1(CC(C)CCC1C(C)C)OO2 (stereo unspecified) the pIC50 [1] was 7.43, the pIC50 [2] was 7.43 and the “No. of mice dead/day died” value [7] was “survival beyond 60 days”. The “No. of mice dead/day died” value [8] was “survival beyond 60 days”, the Parasitemia [3] was 7% and the pIC50 [4] was 7.33.

In the case of CC1CCC2(CC1)OOC1(CCC(C)CC1)OO2 (stereo unspecified), the pIC50 [1] was 8.96, the pIC50 [2] was 7.68 and the Parasitemia [3] was 22%. It also gave a pIC50 [4] of 7.64.

For CCO[C@H]1O[C@@H]2O[C@@]3(C)CC[C@H]4[C@H](C)CC[C@@H]([C@H]1C)[C@@]24OO3 [ARTEMOTIL], the pIC50 [2] was 8.85, the “No. of mice dead/day died” value [9] was “survival beyond 60 days” and the “No. of mice dead/day died” value [10] was “survival beyond 60 days”. The Parasitemia [3] was 0% and the pIC50 [4] was 8.57.

CC(C)(C)[C@H]1CCCCC12OOC1(CCCC[C@H]1C(C)(C)C)OO2 (stereo partly specified) showed a pIC50 [1] of 8.47, a pIC50 [2] of 6.80 and a pIC50 [4] of under 6.52.

With CC(C)C1CCC(C)C2(C1)OOC1(CC(C(C)C)CCC1C)OO2 (stereo unspecified) the pIC50 [1] was 7.40, the pIC50 [2] was 7.03 and the pIC50 [4] was 6.85.

CC1CC(C)CC2(C1)OOC1(CC(C)CC(C)C1)OO2 (stereo unspecified) showed a pIC50 [1] of 8.17, a pIC50 [2] of 7.82 and a Parasitemia [3] of 82%. The pIC50 [4] was 7.52.

With CC1CC(C)(C)CCC12OOC1(CCC(C)(C)CC1C)OO2 (stereo unspecified) the pIC50 [1] was 8.85, the pIC50 [2] was under 6.00 and the pIC50 [4] was under 6.00.

For CC1CCC2(CC1C)OOC1(CCC(C)C(C)C1)OO2 (stereo unspecified), the pIC50 [1] was 8.36, the pIC50 [2] was 8.00 and the “No. of mice dead/day died” value [11] was “Survival beyond 60 days”. The “No. of mice dead/day died” value [12] was “Survival beyond 60 days”, the Parasitemia [3] was 14% and the pIC50 [4] was 7.92.

With CO[C@H]1O[C@@H]2O[C@@]3(C)CC[C@H]4[C@H](C)CC[C@@H]([C@H]1C)[C@@]24OO3 [ARTEMETHER] the pIC50 [1] was 6.45.

With CC1(C)CCC2(CC1)OOC1(CCC(C)(C)CC1)OO2 the pIC50 [1] was 8.70, the pIC50 [2] was under 6.00 and the pIC50 [4] was under 6.00.

CCC[C@@H]1CCCCC12OOC1(CCCC[C@@H]1CCC)OO2 (stereo partly specified) showed a pIC50 [2] of 7.41 and a pIC50 [4] of 7.08.
